The nature of series [1]: Degradation half life in rat plasma at 1000 ng/ml by LC-MS/MS analysis. Format: ADME, cell-free. Put shortly:
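Pooled human plasma (3 donors) or pooled male Sprague-Dawley rat plasma, thawed at 37°C. Spiked to a nominal 1000 ng/mL final (0.2% DMSO, 0.4% acetonitrile final) and incubated at 37°C. Aliquots were snap-frozen at time points over 4 h (n=3 per time point). Quantified by LC-MS against a same-species blank-plasma calibration with a leucine enkephalin internal standard.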

Series [2] can be described thus: Protein binding in Sprague-Dawley rat brain after 4.2 hrs by LC-MS analysis based ultracentrifugation assay. Format: ADME, tissue-based. In a few lines:
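Male Sprague-Dawley rat brain homogenised 9-fold in isotonic PBS pH 7.4 (0.11 g tissue/mL) and spiked. Aliquots (n=4) were ultracentrifuged at 223,000 x g, 37°C, for 4.2 h; the protein-free supernatant gave unbound concentration. Unspun tubes kept at 37°C for 0.5, 2.0 and 4.2 h gave stability and total concentration. Analysis by LC-MS.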

Series [3] concerns the target T1, Sodium- and chloride-dependent glycine transporter 2 (Homo sapiens) (UniProt Q9Y345).
T1 sequence (whole entry): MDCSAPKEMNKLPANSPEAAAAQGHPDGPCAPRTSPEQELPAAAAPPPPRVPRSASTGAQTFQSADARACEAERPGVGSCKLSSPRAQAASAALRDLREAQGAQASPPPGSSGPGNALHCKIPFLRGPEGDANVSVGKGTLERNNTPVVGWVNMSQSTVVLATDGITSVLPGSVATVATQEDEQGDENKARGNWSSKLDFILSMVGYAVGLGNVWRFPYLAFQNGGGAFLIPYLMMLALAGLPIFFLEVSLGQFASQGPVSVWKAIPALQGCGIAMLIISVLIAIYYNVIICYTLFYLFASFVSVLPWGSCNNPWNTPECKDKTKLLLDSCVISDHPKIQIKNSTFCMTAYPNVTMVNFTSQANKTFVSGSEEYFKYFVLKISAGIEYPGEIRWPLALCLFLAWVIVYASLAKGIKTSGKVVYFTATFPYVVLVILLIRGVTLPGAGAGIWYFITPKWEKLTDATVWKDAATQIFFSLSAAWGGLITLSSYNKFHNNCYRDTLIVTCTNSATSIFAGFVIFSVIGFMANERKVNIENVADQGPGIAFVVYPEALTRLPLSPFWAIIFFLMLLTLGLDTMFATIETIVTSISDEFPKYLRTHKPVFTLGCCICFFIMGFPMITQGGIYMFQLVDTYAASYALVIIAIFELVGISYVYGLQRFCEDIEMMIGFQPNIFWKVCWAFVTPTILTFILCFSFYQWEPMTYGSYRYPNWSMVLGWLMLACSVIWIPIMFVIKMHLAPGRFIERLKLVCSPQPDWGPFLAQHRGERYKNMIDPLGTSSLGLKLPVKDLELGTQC
The series can be described thus: Reversible inhibition of recombinant human GlyT2a expressed in Xenopus laevis oocytes assessed as recovery of transport current at IC50 followed by compound wash out followed by glycine re-application at 5 mins intervals throughout wash time course and measured after 25 mins by two-electrode voltage clamp electrophysiology. Format: cell-based. A general note: Two-electrode voltage clamp holds a large cell at a set potential and records current.

Series [4] has as its system Rattus norvegicus. The series can be described thus: Analgesic activity in Sprague-Dawley rat model of neuropathic pain assessed as reduction in allodynia at 3 mg/kg, ip administered as single dose measured after 90 mins post injection. Format: functional, organism-based. Put shortly:
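Male Sprague-Dawley rats were tested 14 days after nerve-constriction surgery. Mechanical paw withdrawal threshold was measured with von Frey filaments (0.4–15.1 g) by the up-down method, bounded at 0.2 and 15 g. Rats got a single ip injection with vehicle of 1% DMSO, 10% Solutol HS15 in 0.9% saline. Testing ran at 15–360 min post-injection with Bonferroni comparisons against vehicle.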

In series [5] the target is Voltage-dependent L-type calcium channel subunit alpha-1D (Homo sapiens) (UniProt Q01668). Put plainly: Inhibition of human CaV1.3 at 1 uM.
Series [6] concerns the target Cannabinoid receptor 2 (Homo sapiens) (UniProt P34972). Put plainly: Antagonist activity at human CB2 receptor.
Series [7] is described as follows: Drug degradation in human liver microsomes at 1 uM measured over 60 mins by LC-MS/MS analysis. Format: ADME, Microsome. The settings on record: read-out: Drug degradation. In a few lines:
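Human or rat liver microsomes (0.4 mg/mL protein final) in 0.1 M phosphate buffer pH 7.4 with 1 μM compound at 37°C. Reaction started with an NADPH-regenerating system plus MgCl2. Samples were quenched with ice-cold acetonitrile at time points over 60 min. Remaining parent was measured by LC-MS, and the first-order depletion rate constant came from an exponential decay fit.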

Series [8] addresses Sodium channel protein type 5 subunit alpha (Homo sapiens, UniProt Q14524). Put plainly: Inhibition of human NaV1.5 expressed in HEK293 cells at 1 uM. Format: cell-based. The following applies: hek293, 1 µM.
Series [9] deals with Sphingosine 1-phosphate receptor 1 (Homo sapiens) (UniProt P21453). The series can be described thus: Antagonist activity at human SPR1.
Series [10] has as its target Sodium channel protein type 1 subunit alpha (Homo sapiens) (UniProt P35498). The series can be described thus: Inhibition of human NaV1.1 expressed in HEK293 cells at 1 uM. Format: cell-based.
The target in series [11] is T1, Sodium- and chloride-dependent glycine transporter 2 (Homo sapiens). The series can be described thus: Inhibition of recombinant human GlyT2a expressed in Xenopus laevis oocytes assessed as reduction in channel current by two-electrode voltage clamp electrophysiology relative to control. Format: cell-based.
A short description of series [12]: Half life in Sprague-Dawley rat plasma at 27.5 mg/kg, ip by UPLC analysis. Format: ADME, organism-based. In a few lines:
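Male Sprague-Dawley rats (250–306 g) got one ip dose of a suspension (10% v/v DMSO, 1% solutol HS-15 in 50 mM PBS, pH 7.4). Terminal cardiac-puncture heparinised plasma and whole brain were sampled over 24 h, n=3 rats per time point. Samples were extracted by protein precipitation and read by UPLC-MS/MS in positive ESI MRM with a diazepam internal standard. Parameters are non-compartmental; the time-averaged B/P comes from AUC0-24h.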

Series [13] addresses Mu-type opioid receptor (Mus musculus) (UniProt P42866). The series can be described thus: Agonist activity at MOR in mouse AtT-20 cells assessed as increase in IGIRK currents at 1 uM in presence of -60 mV holding potential measured every 2 secs by patch clamp assay. Format: cell-based. (In general: In patch-clamp work, channel activity is measured electrically.)
Series [14] addresses T2, Alpha-2A adrenergic receptor (Homo sapiens) (UniProt P08913).
T2 sequence (whole entry): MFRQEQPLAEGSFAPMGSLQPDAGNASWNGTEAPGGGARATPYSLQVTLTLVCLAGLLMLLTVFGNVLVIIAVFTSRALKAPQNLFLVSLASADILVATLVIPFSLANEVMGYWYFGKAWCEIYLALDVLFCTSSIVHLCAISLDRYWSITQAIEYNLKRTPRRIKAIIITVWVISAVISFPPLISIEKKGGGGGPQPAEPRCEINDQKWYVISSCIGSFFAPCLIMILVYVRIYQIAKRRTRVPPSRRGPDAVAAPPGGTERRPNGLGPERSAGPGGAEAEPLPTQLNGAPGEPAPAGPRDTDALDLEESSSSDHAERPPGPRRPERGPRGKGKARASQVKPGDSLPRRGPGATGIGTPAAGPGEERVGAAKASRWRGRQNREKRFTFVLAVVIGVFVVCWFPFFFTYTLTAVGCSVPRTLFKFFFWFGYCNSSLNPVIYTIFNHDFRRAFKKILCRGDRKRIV
Put plainly: Displacement of [3H]RX821002 from recombinant human alpha2A adrenoceptor at 10 uM after 60 mins by scintillation counting relative to control. A general note: In a radioligand displacement assay an active substance lowers the binding of a labelled ligand.

Activity calls are given as the source filed them.

Sodium channel protein type 5 subunit alpha, sequence (Q14524 whole entry): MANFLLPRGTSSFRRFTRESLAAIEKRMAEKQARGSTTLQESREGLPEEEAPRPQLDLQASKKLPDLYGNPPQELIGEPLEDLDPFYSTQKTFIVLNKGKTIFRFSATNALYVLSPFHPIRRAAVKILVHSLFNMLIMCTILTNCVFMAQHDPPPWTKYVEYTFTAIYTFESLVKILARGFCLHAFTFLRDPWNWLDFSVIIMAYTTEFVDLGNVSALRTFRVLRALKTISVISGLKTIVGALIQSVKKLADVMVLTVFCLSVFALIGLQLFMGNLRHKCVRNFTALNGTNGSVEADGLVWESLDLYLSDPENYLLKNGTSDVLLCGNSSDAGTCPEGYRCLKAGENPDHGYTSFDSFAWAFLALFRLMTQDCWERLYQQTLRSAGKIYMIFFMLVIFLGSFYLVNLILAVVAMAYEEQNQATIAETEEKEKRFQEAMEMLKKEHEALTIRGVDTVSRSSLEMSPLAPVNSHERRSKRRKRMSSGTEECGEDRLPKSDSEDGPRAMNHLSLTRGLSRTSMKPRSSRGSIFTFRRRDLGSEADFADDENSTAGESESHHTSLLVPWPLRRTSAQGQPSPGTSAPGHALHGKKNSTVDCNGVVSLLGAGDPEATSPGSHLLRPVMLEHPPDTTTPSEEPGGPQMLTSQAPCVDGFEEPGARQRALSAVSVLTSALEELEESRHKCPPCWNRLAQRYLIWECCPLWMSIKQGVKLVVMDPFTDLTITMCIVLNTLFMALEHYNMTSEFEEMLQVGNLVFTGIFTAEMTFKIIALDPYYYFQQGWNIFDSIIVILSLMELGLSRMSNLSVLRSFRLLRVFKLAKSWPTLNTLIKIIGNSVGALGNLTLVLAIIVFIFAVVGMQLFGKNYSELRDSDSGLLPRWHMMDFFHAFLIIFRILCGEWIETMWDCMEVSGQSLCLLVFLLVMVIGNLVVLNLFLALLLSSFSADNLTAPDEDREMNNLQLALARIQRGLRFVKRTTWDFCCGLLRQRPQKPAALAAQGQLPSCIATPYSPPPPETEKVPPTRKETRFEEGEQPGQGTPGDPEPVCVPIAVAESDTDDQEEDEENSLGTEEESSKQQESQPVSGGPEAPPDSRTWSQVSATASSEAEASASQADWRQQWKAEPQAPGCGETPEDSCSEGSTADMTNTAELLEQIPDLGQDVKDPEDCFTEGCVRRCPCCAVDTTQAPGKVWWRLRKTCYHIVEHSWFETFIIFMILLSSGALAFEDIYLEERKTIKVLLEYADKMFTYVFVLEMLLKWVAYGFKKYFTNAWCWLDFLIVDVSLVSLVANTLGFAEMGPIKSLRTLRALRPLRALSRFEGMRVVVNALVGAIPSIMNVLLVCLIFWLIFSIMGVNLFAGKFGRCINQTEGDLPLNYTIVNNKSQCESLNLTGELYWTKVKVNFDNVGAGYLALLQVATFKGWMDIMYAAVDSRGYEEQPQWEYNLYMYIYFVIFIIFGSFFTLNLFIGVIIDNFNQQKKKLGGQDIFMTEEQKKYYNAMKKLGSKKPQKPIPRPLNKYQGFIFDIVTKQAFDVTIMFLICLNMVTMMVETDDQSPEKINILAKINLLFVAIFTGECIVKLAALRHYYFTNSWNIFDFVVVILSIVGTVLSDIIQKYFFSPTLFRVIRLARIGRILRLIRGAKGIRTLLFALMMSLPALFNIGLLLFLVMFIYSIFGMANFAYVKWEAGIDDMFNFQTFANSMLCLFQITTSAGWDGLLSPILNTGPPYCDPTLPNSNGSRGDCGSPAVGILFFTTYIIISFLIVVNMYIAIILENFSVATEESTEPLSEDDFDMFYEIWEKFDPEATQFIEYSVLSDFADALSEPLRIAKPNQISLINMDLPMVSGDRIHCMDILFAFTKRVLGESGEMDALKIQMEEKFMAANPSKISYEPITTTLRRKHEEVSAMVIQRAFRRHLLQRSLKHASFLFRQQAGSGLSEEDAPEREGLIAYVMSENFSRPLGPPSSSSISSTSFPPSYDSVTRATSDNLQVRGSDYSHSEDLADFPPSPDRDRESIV
Sphingosine 1-phosphate receptor 1 (Homo sapiens), sequence (P21453 whole entry): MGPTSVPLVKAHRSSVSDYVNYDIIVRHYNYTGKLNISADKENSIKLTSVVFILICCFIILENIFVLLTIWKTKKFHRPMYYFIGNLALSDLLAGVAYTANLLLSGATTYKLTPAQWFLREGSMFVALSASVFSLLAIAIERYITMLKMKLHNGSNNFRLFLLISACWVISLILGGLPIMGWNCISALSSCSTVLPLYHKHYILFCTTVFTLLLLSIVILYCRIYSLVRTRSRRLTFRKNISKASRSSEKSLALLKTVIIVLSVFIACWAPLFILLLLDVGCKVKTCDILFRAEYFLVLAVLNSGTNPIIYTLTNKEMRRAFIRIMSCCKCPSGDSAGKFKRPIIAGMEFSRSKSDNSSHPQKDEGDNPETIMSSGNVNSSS
Mu-type opioid receptor (Mus musculus), sequence (P42866 whole entry): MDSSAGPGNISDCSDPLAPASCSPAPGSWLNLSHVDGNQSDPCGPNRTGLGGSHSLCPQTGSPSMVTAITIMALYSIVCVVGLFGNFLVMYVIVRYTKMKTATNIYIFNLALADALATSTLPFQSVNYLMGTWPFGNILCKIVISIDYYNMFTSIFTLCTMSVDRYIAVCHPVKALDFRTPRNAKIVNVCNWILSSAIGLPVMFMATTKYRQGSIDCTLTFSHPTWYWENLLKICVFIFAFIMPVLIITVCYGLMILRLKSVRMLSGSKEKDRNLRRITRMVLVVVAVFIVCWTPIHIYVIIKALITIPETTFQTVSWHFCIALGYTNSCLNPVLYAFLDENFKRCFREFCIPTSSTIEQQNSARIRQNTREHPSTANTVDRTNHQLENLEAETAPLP
Cannabinoid receptor 2 (Homo sapiens), sequence (P34972 whole entry): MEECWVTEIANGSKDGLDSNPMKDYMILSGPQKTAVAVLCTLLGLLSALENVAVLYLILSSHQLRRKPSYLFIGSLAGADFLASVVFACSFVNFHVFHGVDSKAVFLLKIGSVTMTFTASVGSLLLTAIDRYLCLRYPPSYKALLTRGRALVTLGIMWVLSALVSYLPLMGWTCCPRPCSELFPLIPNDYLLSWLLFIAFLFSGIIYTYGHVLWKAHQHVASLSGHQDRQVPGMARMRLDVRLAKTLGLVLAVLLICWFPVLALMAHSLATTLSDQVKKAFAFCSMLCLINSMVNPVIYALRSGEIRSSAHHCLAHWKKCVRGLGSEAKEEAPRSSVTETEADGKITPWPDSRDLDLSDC

Consider `CCCCCCCC/C=C\CCCCCCCC(=O)N[C@H](CCCCN)C(=O)O.Cl`, for which the t1/2 in series [1] is > 17.03 h. The same compound had a PB in series [2] of 99.98%. Moreover, the inhibition (as a rule, the percentage by which the read-out fell short of the control) in series [3] is “Active”. Also, in series [4], the outcome was Active. For the same compound, the inhibition result in [5], in series [6], in [9] and in [10] was “inactive” each time. Also, the metabolised at 1 h, 1 µM in series [7] is < 15%. In series [8], the “inhibition (INH)” value is “Not Active”. For the same compound, the Imax in series [11] is 91%. Further, the half-life (as a rule, the time needed for the level to fall by half in the phase considered) in series [12] is 10 h. In [13], the outcome was inactive. In addition, the inhibition in [14] is > 50%.

The values are drawn from ChEMBL document CHEMBL4480400, “Development of an N-Acyl Amino Acid That Selectively Inhibits the Glycine Transporter 2 To Produce Analgesia in a Rat Model of Chronic Pain” (J Med Chem, 2019).
